In ChEMBL document CHEMBL3616382, “Catechols and 3-hydroxypyridones as inhibitors of the DNA repair complex ERCC1-XPF” (Bioorg Med Chem Lett, 2015):

Columns and labels:
[1] = target: T1, Deoxyribonuclease-1 (Homo sapiens, UniProt P24855); assay: Inhibition of DNAse1 (unknown origin)
T1 sequence (P24855 whole entry): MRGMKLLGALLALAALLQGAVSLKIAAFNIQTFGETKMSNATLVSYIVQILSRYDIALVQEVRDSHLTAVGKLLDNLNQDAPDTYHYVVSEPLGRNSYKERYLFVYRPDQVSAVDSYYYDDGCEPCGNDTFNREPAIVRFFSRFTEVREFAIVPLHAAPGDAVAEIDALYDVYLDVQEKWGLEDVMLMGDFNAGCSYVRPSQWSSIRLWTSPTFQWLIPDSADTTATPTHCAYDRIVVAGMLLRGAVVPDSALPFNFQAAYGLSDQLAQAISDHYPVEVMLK

[2] = target: T2, DNA excision repair protein ERCC-1/DNA repair endonuclease XPF (Homo sapiens, UniProt P07992+Q92889); assay: Inhibition of ERCC1-XPF (unknown origin) by high-throughput fluorescence based in-vitro endonuclease assay; type: protein-complex assay
T2 sequence (P07992 whole entry): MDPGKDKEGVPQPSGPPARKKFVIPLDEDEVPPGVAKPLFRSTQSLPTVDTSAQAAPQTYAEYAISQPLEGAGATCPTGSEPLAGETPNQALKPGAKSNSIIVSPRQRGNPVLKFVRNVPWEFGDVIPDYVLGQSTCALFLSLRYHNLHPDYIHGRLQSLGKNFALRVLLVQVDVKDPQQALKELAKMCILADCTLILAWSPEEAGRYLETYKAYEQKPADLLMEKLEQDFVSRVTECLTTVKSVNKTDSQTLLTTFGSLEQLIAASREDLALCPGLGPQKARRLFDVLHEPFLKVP
T2 sequence (Q92889 whole entry): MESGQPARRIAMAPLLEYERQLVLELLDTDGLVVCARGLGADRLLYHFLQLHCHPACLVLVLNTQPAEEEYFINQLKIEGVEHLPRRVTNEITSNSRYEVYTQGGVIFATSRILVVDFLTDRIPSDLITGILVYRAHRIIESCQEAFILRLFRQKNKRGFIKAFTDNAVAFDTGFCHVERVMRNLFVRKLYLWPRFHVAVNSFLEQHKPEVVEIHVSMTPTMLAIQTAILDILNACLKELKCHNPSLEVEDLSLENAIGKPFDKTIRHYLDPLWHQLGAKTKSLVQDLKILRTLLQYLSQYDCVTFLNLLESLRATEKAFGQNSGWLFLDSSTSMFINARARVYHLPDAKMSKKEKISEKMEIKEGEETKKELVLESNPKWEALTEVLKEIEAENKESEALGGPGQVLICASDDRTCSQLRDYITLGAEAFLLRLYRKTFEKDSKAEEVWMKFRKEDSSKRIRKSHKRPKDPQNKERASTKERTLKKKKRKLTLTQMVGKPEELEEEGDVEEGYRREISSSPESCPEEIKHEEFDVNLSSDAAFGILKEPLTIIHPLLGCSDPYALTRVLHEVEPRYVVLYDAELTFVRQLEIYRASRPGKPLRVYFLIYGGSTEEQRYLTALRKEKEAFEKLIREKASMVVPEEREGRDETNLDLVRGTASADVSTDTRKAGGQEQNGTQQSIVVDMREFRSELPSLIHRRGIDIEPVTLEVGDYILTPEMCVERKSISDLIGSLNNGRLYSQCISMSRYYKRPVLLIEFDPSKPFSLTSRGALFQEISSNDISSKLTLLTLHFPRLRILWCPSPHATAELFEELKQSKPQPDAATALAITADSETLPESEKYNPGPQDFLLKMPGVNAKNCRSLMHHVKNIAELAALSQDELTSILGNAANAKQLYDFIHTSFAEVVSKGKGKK

[3] = target: Flap endonuclease 1 (Homo sapiens, UniProt P39748); assay: Inhibition of FEN1 (unknown origin)
Chain of Flap endonuclease 1 (P39748 whole entry): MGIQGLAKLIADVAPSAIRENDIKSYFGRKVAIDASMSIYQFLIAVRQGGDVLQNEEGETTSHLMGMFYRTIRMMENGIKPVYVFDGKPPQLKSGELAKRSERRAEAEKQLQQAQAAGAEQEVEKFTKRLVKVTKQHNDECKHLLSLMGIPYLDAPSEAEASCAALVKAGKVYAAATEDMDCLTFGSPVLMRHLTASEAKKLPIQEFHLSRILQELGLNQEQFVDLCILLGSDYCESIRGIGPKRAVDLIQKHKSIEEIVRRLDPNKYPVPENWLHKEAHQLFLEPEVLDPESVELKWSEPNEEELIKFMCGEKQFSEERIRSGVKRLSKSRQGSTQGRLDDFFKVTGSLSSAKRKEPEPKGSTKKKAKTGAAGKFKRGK

[4] = Lipophilicity, log D of the compound; type: physicochemical; details: octanol/water
[5] = Apparent permeability by PAMPA method; type: physicochemical
[6] = tested on: HepG2; assay: Cytotoxicity against human HepG2 cells; type: cell-based
Procedure, shortened: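 Hep-G2 cells exposed to compound at concentrations up to 10 μM; toxicity assessed.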

[7] = target: T2, DNA excision repair protein ERCC-1/DNA repair endonuclease XPF; assay: Binding affinity to ERCC1-XPF (unknown origin) by SPR assay; type: protein-complex assay
[8] = Half life in mouse liver microsomes; type: ADME
[9] = Half life in human liver microsomes; type: ADME
[10] = target: T3, DNA excision repair protein ERCC-1/DNA repair endonuclease XPF (Homo sapiens) (UniProt P07992+Q92889); details: A-375, 1.28 uM
[11] = target: T3, DNA excision repair protein ERCC-1/DNA repair endonuclease XPF (Homo sapiens); details: A-375, 0.624 uM
[12] = target: T3, DNA excision repair protein ERCC-1/DNA repair endonuclease XPF (Homo sapiens); details: A-375, 10 uM
[13] = target: T3, DNA excision repair protein ERCC-1/DNA repair endonuclease XPF (Homo sapiens); details: A-375, 4.96 uM
[14] = tested on: A-375; assay: Cytotoxicity against human A375 cells assessed as reduction in cell number at 10 uM incubated for 5 days; type: cell-based; details: a-375, 120 h
Procedure, shortened: (§1)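 A375 melanoma cells treated with compound alone over 0.6–10 μM for 5 days; cell count determined by high-content imaging. Data from 4 separate experiments, error bars SD.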

[15] = target: T3, DNA excision repair protein ERCC-1/DNA repair endonuclease XPF (Homo sapiens); details: A-375, 2.48 uM
[16] = target: T2, DNA excision repair protein ERCC-1/DNA repair endonuclease XPF; assay: Inhibition of ERCC1-XPF in human A375 cells assessed as reduction in direct nucleotide excision repair of UV-damaged pEGFP plasmid incubated for 234 hrs by recombinant GFP reporter assay; type: cell-based, A-375; details: in the assay text read “24 hrs” for “234 hrs”
Procedure, shortened: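 A375 cells co-transfected with UV-damaged or undamaged pEGFP plus pGL3 luciferase plasmid, treated with compound up to 60 μM for 24 h. GFP/luciferase ratio for damaged plasmid divided by that for undamaged, then normalized to no-compound controls to give % NER activity (DNA Repair Index); IC50 from plot against concentration.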

[17] = tested on: A-375; assay: Cytotoxicity against human A375 cells assessed as reduction in cell number at 4.89 uM incubated for 5 days; type: cell-based; details: a-375, 120 h, 4.96 µM, in the assay text read “4.96 uM” for “4.89 uM”; procedure, shortened: as §1
[18] = target: T3, DNA excision repair protein ERCC-1/DNA repair endonuclease XPF (Homo sapiens); assay: Inhibition of ERCC1-XPF in human A375 cells assessed as induction of delay in DNA repair by measuring cumulative frequency of cells at 10 uM pre-incubated for 1 hr before 5 uM cisplatin exposure for 1 hr and measured after 6 hrs by […] based gammaH2AX foci assay (reference value: 45.43%); type: cell-based; parameters: scale not given: the % may be the effect or the level left; details: A-375
Procedure, shortened: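 A375 cells pretreated with compound (10 μM) for 1 h, then 5 μM cisplatin for 1 h to induce damage, with continued compound exposure for 6 h. γH2AX foci per cell quantified by immunofluorescence with specific antibody and high-content imaging; cumulative Gaussian fit of foci distribution. 2 representative experiments, triplicates each, error bars SEM.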

| IC50 [1] | IC50 [2] | IC50 [3] | Structure (SMILES) | also measured |
| --- | --- | --- | --- | --- |
| > 100 µM | 4.1 µM | > 100 µM | O=C1N(Cc2ccc(Cl)cc2)CCN1Cc1ccc(O)c(O)c1 |  |
| > 100 µM | 13.3 µM | > 100 µM | O=C(Cc1ccccc1)NCc1ccc(O)c(O)c1 |  |
| > 100 µM | 33 µM | > 100 µM | Cc1cccc(NCC(=O)N/N=C/c2cc(Br)c(O)c(O)c2Br)c1 |  |
|  | 24 µM |  | CC(C)C(=O)NCc1ccc(O)c(O)c1 |  |
| > 100 µM | 15.2 µM | > 100 µM | O=C(CNc1ccccc1)NCCc1ccc(O)c(O)c1 |  |
| > 100 µM | 1.1 µM | > 100 µM | O=C(Cc1ccc(Cl)cc1Cl)NCc1cc(O)c(O)cc1F |  |
|  | 1.6 µM | > 100 µM | O=C(NCc1ccc(O)c(O)c1)C1(c2ccccc2)CCCCC1 |  |
| > 100 µM | 1.6 µM | > 100 µM | O=C(Cc1ccc(Cl)cc1Cl)NCc1ccc(O)c(O)c1Cl |  |
| > 100 µM | 1.4 µM | > 100 µM | O=C(CC1CCCCC1)NCc1ccc(O)c(O)c1 |  |
| > 100 µM | 12.2 µM | > 100 µM | Oc1ccc(Cc2nc(-c3ccc(Cl)cc3)no2)cc1O |  |
| > 100 µM | 2.9 µM | > 100 µM | O=S(=O)(Cc1ccc(Cl)cc1Cl)NCc1ccc(O)c(O)c1 |  |
| > 100 µM | 12.1 µM | > 100 µM | O=C(COc1ccccc1)NCc1ccc(O)c(O)c1 |  |
| > 100 µM | 5.2 µM | > 100 µM | O=c1[nH]cc(-c2cccc(-n3cccn3)c2)cc1O |  |
| > 100 µM | 0.8 µM | > 100 µM | O=C(Cc1ccccc1Cl)NCc1ccc(O)c(O)c1 |  |
| > 100 µM | 13.1 µM | > 100 µM | O=c1[nH]cc(-c2ccc(F)c(Cl)c2)cc1O |  |
| > 100 µM | 7.8 µM | > 100 µM | Oc1ccc(-c2nc(Cc3ccc(Cl)cc3)no2)cc1O |  |
| > 100 µM | 13.5 µM | > 100 µM | CC(=O)Nc1ccc(-c2c[nH]c(=O)c(O)c2)cc1 |  |
|  | 2.6 µM |  | COc1ccc(CC(=O)NCc2ccc(O)c(O)c2)cc1 |  |
| > 100 µM | 1 µM | > 100 µM | O=C(Cc1ccc(Cl)cc1Cl)N1CCc2cc(O)c(O)cc2C1 |  |
|  | 55.2 µM |  | O=c1[nH]c(-c2ccc(F)cc2)ccc1O |  |
|  | > 100 µM |  | O=c1[nH]ccc(-c2ccc(F)cc2)c1O |  |
| > 100 µM | 4.8 µM | > 100 µM | O=C(NCc1ccc(O)c(O)c1)Nc1ccc(Cl)cc1 |  |

| IC50 [1] | IC50 [2] | IC50 [3] | Structure (SMILES) | also measured |
| --- | --- | --- | --- | --- |
| > 100 µM | 1.6 µM | > 100 µM | O=C(CNc1ccccc1)Nc1ccc(O)c(O)c1 |  |
| > 100 µM | 14.6 µM | > 100 µM | Cn1ncc2ccc(-c3c[nH]c(=O)c(O)c3)cc21 |  |
| > 100 µM | > 100 µM |  | CC(=O)N1CCN(CC(=O)NCc2ccc(O)c(O)c2)CC1 |  |
| > 100 µM | 0.8 µM | > 100 µM | CN(Cc1ccc(O)c(O)c1)C(=O)Cc1ccc(Cl)cc1Cl |  |
| > 100 µM | 0.74 µM | > 100 µM | O=C(Cc1ccc(O)c(O)c1)NCc1ccc(Cl)cc1Cl |  |
| > 100 µM | 24.5 µM | > 100 µM | O=C(NCc1ccc(O)c(O)c1)c1ccccc1 |  |
|  | 25.6 µM |  | O=C(Cc1cccnc1)NCc1ccc(O)c(O)c1 |  |
| > 100 µM | 7.3 µM | > 100 µM | O=C(CCc1ccccc1)NCc1ccc(O)c(O)c1 |  |
| > 100 µM | 8.7 µM | > 100 µM | O=c1[nH]cc(-c2ccc(F)cc2)cc1O | logD [4]: 2; Papp [5]: 4.4 ×10⁻⁶ cm/s; Activity [6]: > 10 µM; Kd [7]: 3.5 µM; half-life [8]: > 400 min; half-life [9]: > 400 min |
| > 100 µM | 7.9 µM | > 100 µM | O=C(Cc1ccc(N2CCOCC2)cc1)NCc1ccc(O)c(O)c1 |  |
|  | 1.8 µM | > 100 µM | CC(C(=O)NCc1ccc(O)c(O)c1)c1ccccc1 (centres undefined) |  |
|  | 100 µM |  | O=C(Cc1ccc(Cl)cc1Cl)NCc1c[nH]c(=O)c(O)c1 |  |
| > 100 µM | 0.9 µM | > 100 µM | O=C(CNc1ccccc1)NCc1ccc(O)c(O)c1 |  |
| > 100 µM | 1 µM | > 100 µM | O=C(Cc1ccc(Cl)cc1)NCc1ccc(O)c(O)c1 |  |
|  | 24 µM |  | O=c1[nH]cc(Br)cc1O |  |
| > 100 µM | 2 µM | > 100 µM | O=C(CNc1ccccc1)N/N=C/c1ccc(O)c(O)c1 |  |
| > 100 µM | 0.63 µM | > 100 µM | O=C(Cc1ccc(Cl)cc1Cl)NCc1ccc(O)c(O)c1 | PF50 [10]: 1.15; logD [4]: 2.7; PF50 [11]: 1.08; Papp [5]: 3.9 ×10⁻⁶ cm/s; PF50 [12]: 2.03; Activity [6]: > 10 µM; PF50 [13]: 1.68; Activity [14]: Toxic; PF50 [15]: 1.51; IC50 [16]: 15.6 µM; Activity [17]: Toxic; Activity [18]: 50.2%; Kd [7]: 30 µM; half-life [8]: 23 min; half-life [9]: 28 min |
|  | 4 µM |  | N#Cc1cccc(CC(=O)NCc2ccc(O)c(O)c2)c1 |  |
| > 100 µM | 24.6 µM | > 100 µM | O=C(NCc1ccc(O)c(O)c1)C1CCCC1 |  |
| > 100 µM | 5.8 µM | > 100 µM | O=C(NCc1ccc(O)c(O)c1)C1CCN(Cc2ccc(F)cc2)CC1 |  |
|  | > 100 µM |  | Cn1cc(-c2ccc(F)cc2)cc(O)c1=O |  |
